The IC50 is the point on the concentration scale where inhibition reaches its midpoint. The term Ki denotes the equilibrium dissociation constant of an inhibitor or competing ligand from its target. The low end stands for tighter binding, the high end for weaker binding.

Structures are written as SMILES. Bounds are passed on as bounds.

Assay [1] deals with T1, Cannabinoid receptor 1 (Mus musculus, UniProt P47746). The assay is described as follows: Inverse agonist at mouse brain CB1R expressed in CHOK1 cell membranes assessed as inhibition of CP55940-stimulated [35S]GTP-gammaS binding measured after 60 mins by scintillation spectrometry.
The next assay has as its target Cannabinoid receptor 2 (Mus musculus, UniProt P47936). The assay is described as follows: Displacement of [3H]CP55940 from mouse CB2R expressed in CHOK1 cell membranes. Summed up: (§1)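 Displacement binding isotherms with [3H]-CP55940 as labeled ligand on plasma membranes from CHO-K1 cells expressing CB1R or CB2R. Ki was calculated by the Cheng-Prusoff equation. Values are mean ± SEM of 3 independent experiments, each run in triplicate.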
On the technique in general: Loss of bound radioactivity is the signal in a displacement assay; it reports binding, not function.

In assay [2] the target is T1, Cannabinoid receptor 1. The assay is described as follows: Displacement of [3H]CP55940 from mouse brain CB1R expressed in CHOK1 cell membranes. Summed up: as §1

T1 sequence (P47746 whole entry): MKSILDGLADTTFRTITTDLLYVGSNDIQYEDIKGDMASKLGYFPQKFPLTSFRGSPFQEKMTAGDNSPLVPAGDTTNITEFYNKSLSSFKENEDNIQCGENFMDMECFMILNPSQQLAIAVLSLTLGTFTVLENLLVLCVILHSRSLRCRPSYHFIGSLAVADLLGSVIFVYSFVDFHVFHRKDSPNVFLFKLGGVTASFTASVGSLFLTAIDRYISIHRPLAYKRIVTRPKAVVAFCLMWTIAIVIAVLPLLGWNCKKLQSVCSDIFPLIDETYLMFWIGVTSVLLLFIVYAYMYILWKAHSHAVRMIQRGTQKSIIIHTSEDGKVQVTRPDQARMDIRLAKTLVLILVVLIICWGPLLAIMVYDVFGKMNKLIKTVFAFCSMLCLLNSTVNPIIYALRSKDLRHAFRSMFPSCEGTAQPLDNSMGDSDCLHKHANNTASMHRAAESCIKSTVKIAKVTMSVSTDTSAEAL
Chain of Cannabinoid receptor 2 (P47936 whole entry): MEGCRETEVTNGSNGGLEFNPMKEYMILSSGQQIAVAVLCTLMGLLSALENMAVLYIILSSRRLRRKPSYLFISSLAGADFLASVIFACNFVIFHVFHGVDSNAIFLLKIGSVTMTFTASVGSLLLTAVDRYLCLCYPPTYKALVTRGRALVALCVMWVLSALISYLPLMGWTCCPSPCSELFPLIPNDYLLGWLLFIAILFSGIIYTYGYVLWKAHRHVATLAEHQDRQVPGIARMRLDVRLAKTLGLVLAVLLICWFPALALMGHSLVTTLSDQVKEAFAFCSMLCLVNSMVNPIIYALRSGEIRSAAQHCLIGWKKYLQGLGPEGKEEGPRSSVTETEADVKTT

With `CC(C)(C)/C(N)=N\C(=N/S(=O)(=O)c1ccc(Cl)cc1)N1CC(c2ccccc2)C(c2ccc(Cl)cc2)=N1` (stereo not given), at Cannabinoid receptor 1 [1], the IC50 worked out at 182 nM. This molecule came in with a Ki at Cannabinoid receptor 2 above 1000 nM.

On Cannabinoid receptor 2, `N/C(=N/C(=N\S(=O)(=O)c1ccc(Cl)cc1)N1CC(c2ccccc2)C(c2ccc(Cl)cc2)=N1)c1ccc(Br)cc1` (stereo not given) had a Ki above 1000 nM.

In turn, `CS/C(N)=N\C(=N/S(=O)(=O)c1ccc(Cl)cc1)N1CC(c2ccccc2)C(c2ccc(Cl)cc2)=N1` (stereo not given) returned a Ki on Cannabinoid receptor 2 above 1000 nM.

With `N/C(COc1ccccc1)=N/C(=N\S(=O)(=O)c1ccc(Cl)cc1)N1CC(c2ccccc2)C(c2ccc(Cl)cc2)=N1` (stereo not given), the IC50 at Cannabinoid receptor 1 [1] is 125 nM. The molecule also registered a Ki on Cannabinoid receptor 2 above 1000 nM.

With `C/C(N)=N\C(=N/S(=O)(=O)c1ccc(C(C)C)cc1)N1CC(c2ccccc2)C(c2ccc(Cl)cc2)=N1` (stereo not given), the IC50 at Cannabinoid receptor 1 [1] came out at 90 nM. Also, the Ki on Cannabinoid receptor 2 is above 1000 nM; at Cannabinoid receptor 1 [2], 10 nM.

Take `N/C(=N/C(=N\S(=O)(=O)c1ccc(Cl)cc1)N1CC(c2ccccc2)C(c2ccc(Cl)cc2)=N1)c1ccc(F)cc1` (stereo not given): the IC50 at Cannabinoid receptor 1 [1] was 116 nM. Moreover, on Cannabinoid receptor 2, the Ki came to 173 nM.

`N/C(=N/C(=N\S(=O)(=O)c1ccc(Cl)cc1)N1CC(c2ccccc2)C(c2ccc(Cl)cc2)=N1)c1ccccc1` (stereo not given): the IC50 at Cannabinoid receptor 1 [1] stood at 117 nM. Besides, at Cannabinoid receptor 2, the affinity, expressed as Ki, was 1000 nM.

Consider `N/C(=N/C(=N\S(=O)(=O)c1ccc(Cl)cc1)N1CC(c2ccccc2)C(c2ccc(Cl)cc2)=N1)C12CC3CC(CC(C3)C1)C2` (stereo not given), for which the IC50 at Cannabinoid receptor 1 [1] was 226 nM. For the same molecule, the Ki on Cannabinoid receptor 2 was above 1000 nM.

As for `CS/C(N)=N\C(=N/S(=O)(=O)c1ccc(I)cc1)N1CC(c2ccccc2)C(c2ccc(Cl)cc2)=N1` (stereo not given), at Cannabinoid receptor 1 [1], the IC50 is 65 nM. In addition, the Ki on Cannabinoid receptor 2 is above 1000 nM; on Cannabinoid receptor 1 [2], 10 nM.

Consider `N/C(=N/C(=N\S(=O)(=O)c1ccc(Cl)cc1)N1CC(c2ccccc2)C(c2ccc(Cl)cc2)=N1)c1cccs1` (stereo not given), for which the IC50 at Cannabinoid receptor 1 [1] was found to be 101 nM. Besides, the Ki at Cannabinoid receptor 2 is above 1000 nM.

With `N/C(=N/C(=N\S(=O)(=O)c1ccc(Cl)cc1)N1CC(c2ccccc2)C(c2ccc(Cl)cc2)=N1)C1CC1` (stereo not given), the IC50 at Cannabinoid receptor 1 [1] stood at 241 nM. This molecule also yielded a Ki on Cannabinoid receptor 2 above 1000 nM.

As for `N/C(=N/C(=N\S(=O)(=O)c1ccc(Cl)cc1)N1CC(c2ccccc2)C(c2ccc(Cl)cc2)=N1)SCc1ccccc1` (stereo not given), the concentration for half-maximal inhibition (IC50) on Cannabinoid receptor 1 [1] was found to be 213 nM. In addition, on Cannabinoid receptor 2, the Ki was above 1000 nM.

Turning to `COc1ccc(S(=O)(=O)/N=C(\N=C(/C)N)N2CC(c3ccccc3)C(c3ccc(Cl)cc3)=N2)cc1` (stereo not given), the IC50 at Cannabinoid receptor 1 [1] was 70 nM. For the same molecule, the Ki at Cannabinoid receptor 2 was above 1000 nM.

For the molecule `N/C(=N/C(=N\S(=O)(=O)c1ccc(Cl)cc1)N1CC(c2ccccc2)C(c2ccc(Cl)cc2)=N1)c1ccc(Cl)cc1` (stereo not given), the IC50 at Cannabinoid receptor 1 [1] is 18 nM. Further, the Ki is 158 nM at Cannabinoid receptor 2 and 10 nM on Cannabinoid receptor 1 [2].

`N/C(=N/C(=N\S(=O)(=O)c1ccc(Cl)cc1)N1CC(c2ccccc2)C(c2ccc(Cl)cc2)=N1)SCCCc1ccccc1` (stereo not given): the IC50 on Cannabinoid receptor 1 [1] turned out to be 2640 nM. In addition, the Ki on Cannabinoid receptor 2 was above 1000 nM.

With `C/C(N)=N\C(=N/S(=O)(=O)c1ccc(I)cc1)N1CC(c2ccccc2)C(c2ccc(Cl)cc2)=N1` (stereo not given), the IC50 on Cannabinoid receptor 1 [1] amounted to 65 nM. Further, the Ki on Cannabinoid receptor 2 is above 1000 nM.

Consider `C/C(N)=N\C(=N/S(=O)(=O)c1ccc(F)cc1)N1CC(c2ccccc2)C(c2ccc(Cl)cc2)=N1` (stereo not given), for which the IC50 at Cannabinoid receptor 1 [1] turned out to be 686 nM. Further, the Ki at Cannabinoid receptor 2 was above 1000 nM.

In the case of `N/C(=N/C(=N\S(=O)(=O)c1ccc(Cl)cc1)N1CC(c2ccccc2)C(c2ccc(Cl)cc2)=N1)c1ccccc1F` (stereo not given), the concentration for half-maximal inhibition (IC50) at Cannabinoid receptor 1 [1] stood at 72 nM. Further, the Ki on Cannabinoid receptor 2 was 107 nM.

For the molecule `CC(C)S/C(N)=N\C(=N/S(=O)(=O)c1ccc(Cl)cc1)N1CC(c2ccccc2)C(c2ccc(Cl)cc2)=N1` (stereo not given), the IC50 at Cannabinoid receptor 1 [1] came out at 395 nM. On Cannabinoid receptor 2, this molecule showed a Ki above 1000 nM.

In the case of `N/C(=N/C(=N\S(=O)(=O)c1ccc(Cl)cc1)N1CC(c2ccccc2)C(c2ccc(Cl)cc2)=N1)c1cccc(Br)c1` (stereo not given), the IC50 on Cannabinoid receptor 1 [1] stood at 292 nM. The molecule also displayed a Ki on Cannabinoid receptor 2 of 250 nM.

On to `C/C(N)=N\C(=N/S(=O)(=O)c1ccc(Br)cc1)N1CC(c2ccccc2)C(c2ccc(Cl)cc2)=N1` (stereo not given), for which, on Cannabinoid receptor 1 [1], the 50% inhibitory concentration (IC50) is 19 nM. In addition, the Ki at Cannabinoid receptor 2 was above 1000 nM.

With `CC(C)/C(N)=N\C(=N/S(=O)(=O)c1ccc(Cl)cc1)N1CC(c2ccccc2)C(c2ccc(Cl)cc2)=N1` (stereo not given), the IC50 on Cannabinoid receptor 1 [1] is above 1000 nM. On Cannabinoid receptor 2, the Ki is above 1000 nM.

As for `CS/C(N)=N\C(=N/S(=O)(=O)c1ccc2ccccc2c1)N1CC(c2ccccc2)C(c2ccc(Cl)cc2)=N1` (stereo not given), the IC50 at Cannabinoid receptor 1 [1] came out at 2670 nM. For the same molecule, the Ki is above 1000 nM at Cannabinoid receptor 2 and 29 nM on Cannabinoid receptor 1 [2].

In the case of `C/C(N)=N\C(=N/S(=O)(=O)c1ccc(C(C)(C)C)cc1)N1CC(c2ccccc2)C(c2ccc(Cl)cc2)=N1` (stereo not given), the IC50 on Cannabinoid receptor 1 [1] turned out to be 30 nM. At Cannabinoid receptor 2, this molecule yielded a Ki above 1000 nM.

For the molecule `C/C(N)=N\C(=N/S(=O)(=O)c1ccccc1)N1CC(c2ccccc2)C(c2ccc(Cl)cc2)=N1` (stereo not given), the IC50 at Cannabinoid receptor 1 [1] came out at 2040 nM. The molecule further had a Ki on Cannabinoid receptor 2 above 1000 nM.

As to `C/C(N)=N\C(=N/S(=O)(=O)c1ccc(C(F)(F)F)cc1)N1CC(c2ccccc2)C(c2ccc(Cl)cc2)=N1` (stereo not given), the IC50 at Cannabinoid receptor 1 [1] worked out at 40 nM. For the same molecule, the Ki on Cannabinoid receptor 2 is above 1000 nM; on Cannabinoid receptor 1 [2] it was 5.7 nM.

For the molecule `N/C(=N/C(=N\S(=O)(=O)c1ccc(Cl)cc1)N1CC(c2ccccc2)C(c2ccc(Cl)cc2)=N1)c1ccc(F)cc1F` (stereo not given), the half-inhibitory concentration (IC50) at Cannabinoid receptor 1 [1] was found to be 22 nM. At Cannabinoid receptor 2, this molecule had a Ki of 106 nM.

On to `N/C(=N/C(=N\S(=O)(=O)c1ccc(Cl)cc1)N1CC(c2ccccc2)C(c2ccc(Cl)cc2)=N1)c1ccccn1` (stereo not given), for which the IC50 at Cannabinoid receptor 1 [1] stood at 33 nM. For the same molecule, the Ki on Cannabinoid receptor 2 is above 1000 nM; on Cannabinoid receptor 1 [2], 26 nM.

On to `C/C(N)=N\C(=N/S(=O)(=O)c1ccc(OC(F)(F)F)cc1)N1CC(c2ccccc2)C(c2ccc(Cl)cc2)=N1` (stereo not given), for which, at Cannabinoid receptor 1 [1], the IC50 stood at 76 nM. Also, the Ki on Cannabinoid receptor 2 was above 1000 nM.

For `COc1cccc(/C(N)=N\C(=N/S(=O)(=O)c2ccc(Cl)cc2)N2CC(c3ccccc3)C(c3ccc(Cl)cc3)=N2)c1` (stereo not given), at Cannabinoid receptor 1 [1], the IC50 was found to be 33 nM. On Cannabinoid receptor 2, this molecule returned a Ki of 161 nM.

`C/C(N)=N\C(=N/S(=O)(=O)c1ccc(Cl)cc1)N1CC(c2ccccc2)C(c2ccc(Cl)cc2)=N1` (stereo not given) had a Ki on Cannabinoid receptor 2 above 1000 nM.

Take `C/C(N)=N\C(=N/S(=O)(=O)c1ccc(C)cc1)N1CC(c2ccccc2)C(c2ccc(Cl)cc2)=N1` (stereo not given): the IC50 at Cannabinoid receptor 1 [1] was 113 nM. The Ki at Cannabinoid receptor 2 was above 1000 nM.

As to `N/C(=N/C(=N\S(=O)(=O)c1ccc(Cl)cc1)N1CC(c2ccccc2)C(c2ccc(Cl)cc2)=N1)SCCc1ccccc1` (stereo not given), on Cannabinoid receptor 1 [1], the half-inhibitory concentration (IC50) amounted to 441 nM. Also, the Ki on Cannabinoid receptor 2 is above 1000 nM.

As to `CS/C(N)=N\C(=N/S(=O)(=O)c1ccc(C(F)(F)F)cc1)N1CC(c2ccccc2)C(c2ccc(Cl)cc2)=N1` (stereo not given), the IC50 at Cannabinoid receptor 1 [1] was found to be 97 nM. The inhibitory constant (Ki) at Cannabinoid receptor 2 is above 1000 nM; at Cannabinoid receptor 1 [2] it was 63 nM.

On to `CCS/C(N)=N\C(=N/S(=O)(=O)c1ccc(Cl)cc1)N1CC(c2ccccc2)C(c2ccc(Cl)cc2)=N1` (stereo not given), for which, at Cannabinoid receptor 1 [1], the IC50 was 534 nM. On Cannabinoid receptor 2, this molecule registered a Ki above 1000 nM.

Regarding `N/C(=N/C(=N\S(=O)(=O)c1ccc(Cl)cc1)N1CC(c2ccccc2)C(c2ccc(Cl)cc2)=N1)c1ccncc1` (stereo not given), the IC50 at Cannabinoid receptor 1 [1] amounted to 603 nM. Also, the Ki on Cannabinoid receptor 2 was above 1000 nM.

As for `CNC(=NS(=O)(=O)c1ccc(Cl)cc1)N1CC(c2ccccc2)C(c2ccc(Cl)cc2)=N1` (stereo not drawn) [RAC-IBIPINABANT], on Cannabinoid receptor 1 [1], the IC50 was found to be 76 nM. At Cannabinoid receptor 1 [2], this molecule had a Ki of 8.1 nM.

As to `C/C(N)=N\C(=N/S(=O)(=O)c1ccc2ccccc2c1)N1CC(c2ccccc2)C(c2ccc(Cl)cc2)=N1` (stereo not given), the IC50 on Cannabinoid receptor 1 [1] stood at 118 nM. The molecule further came in with a Ki at Cannabinoid receptor 2 above 1000 nM.

For the origin of these results see ChEMBL document CHEMBL3992534, “Design, Synthesis, and Biological Evaluation of Novel, Non-Brain-Penetrant, Hybrid Cannabinoid CB1R Inverse Agonist/Inducible Nitric Oxide Synthase (iNOS) Inhibitors for the Treatment of Liver Fibrosis” (J Med Chem, 2017).
